Test results taken from ChEMBL document CHEMBL1129428 (J Med Chem, 1996).

Assays:
Mus musculus [1] = experiment: Anticonvulsant activity after intraperitoneal injection into mice by using MES screen test after 0.5 hr; type: functional
Mus musculus [2] = experiment: Anticonvulsant activity after intraperitoneal injection into mice measured in a maximal electroshock scree (MES) screen; type: functional
Mus musculus [3] = experiment: Anticonvulsant activity after intraperitoneal injection into mice by using scPTZ screen after 0.5 hr; type: functional
Mus musculus [4] = experiment: Anticonvulsant activity after intraperitoneal injection into mice by using scPTZ screen test after 4 hr; type: functional
Mus musculus [5] = experiment: Compound was tested for toxicity after intraperitoneal injection into mice by using toxicity screen test after 4 hr; type: organism-based; conditions: in vivo, ip
Summary of the method: (§1)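 Mice injected intraperitoneally at 30, 100 and 300 mg/kg and examined 0.5 and 4 h afterwards. Each entry is the minimum dose giving activity (MES protection, scPTZ protection, or rotorod failure for neurotoxicity) in half or more of the mice. Activity is called absent if nothing occurs at 300 mg/kg.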

Mus musculus [6] = experiment: Compound was tested for anticonvulsant activity after intraperitoneal injection into mice by using MES screen test after 1h,dose 12.50 mg/kg; type: functional; conditions: ip
[7] = Compound was tested for toxicity after intraperitoneal injection into mice by using neurotoxicity screen test after 2 hr; type: organism-based; conditions: mouse, in vivo, ip
Summary of the method: (§2)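 Quantitative intraperitoneal mouse testing in the MES, scPTZ or rotorod neurotoxicity screens at the peak time given for each compound (0.25–2 h). ED50 or TD50 reported in mg/kg with 95% CI and slope (SE).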

Rattus norvegicus [8] = experiment: Compound was tested for anticonvulsant activity after Oral Administration into Rats by using MES screen test after 4h,dose 12.5 mg/kg; No activity was demonstarted; type: functional, organism-based; set-up: dose 12.5 mg/kg
Summary of the method: (§3)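 Rats received the compound orally. […] Rats were tested in the MES screen at 0.25, 0.5, 1, 2 and 4 h. Each value is the number of rats protected out of 4. The test followed NINDS procedures.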

Rattus norvegicus [9] = experiment: Compound was tested for anticonvulsant activity after Oral Administration into Rats by using MES screen test after 0.25h,dose 12.5 mg/kg; number of rats out of four which were protected; type: functional; summary of the method: as §3
Rattus norvegicus [10] = experiment: Compound was tested for anticonvulsant activity after Oral Administration into Rats by using MES screen test after 0.5h,dose 12.5 mg/kg; No activity was demonstarted; type: functional, organism-based; set-up: dose 12.5 mg/kg; summary of the method: as §3
Rattus norvegicus [11] = experiment: Compound was tested for anticonvulsant activity after Oral Administration into Rats by using MES screen test after 1h,dose 12.5 mg/kg; number of rats out of four which were protected; type: functional; summary of the method: as §3
Rattus norvegicus [12] = experiment: Compound was tested for anticonvulsant activity after Oral Administration into Rats by using MES screen test after 2h,dose 12.5 mg/kg; No activity was demonstarted; type: functional, organism-based; set-up: dose 12.5 mg/kg; summary of the method: as §3
[13] = Protection index = TD50/ED50 (MES); conditions: mouse, in vivo; read-out: PI
Mus musculus [14] = experiment: Toxicity after intraperitoneal injection into mice by using toxicity screen test after 0.5 hr; type: organism-based; conditions: in vivo, ip; summary of the method: as §1
Mus musculus [15] = experiment: Compound was tested for anticonvulsant activity after intraperitoneal injection into mice by using MES screen test at 1 hr; type: functional; conditions: ip; summary of the method: as §2
[16] = Compound was tested for toxicity after intraperitoneal injection into mice by using neurotoxicity screen test after 4 hr; type: organism-based; conditions: mouse, in vivo, ip; summary of the method: as §1
Rattus norvegicus [17] = experiment: Compound was tested for anticonvulsant activity after Oral Administration into Rats by using MES screen test after 0.25h,dose 12.5 mg/kg; No activity was demonstarted; type: functional, organism-based; set-up: dose 12.5 mg/kg; summary of the method: as §3
Rattus norvegicus [18] = experiment: Compound was tested for anticonvulsant activity after Oral Administration into Rats by using MES screen test after 4h,dose 12.5 mg/kg; number of rats out of four which were protected; type: functional; summary of the method: as §3
Rattus norvegicus [19] = experiment: Compound was tested for anticonvulsant activity after Oral Administration into rat by using MES screen test after 2 hr; type: functional
Summary of the method: (§4)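 Rats dosed orally, typically at 50 mg/kg first, then mostly 12.5 mg/kg (some compounds at 30 mg/kg), and tested by maximal electroshock. Four rats per compound, scored at 0.25, 0.5, 1, 2 and 4 h as the number of rats protected out of 4.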

[20] = Compound was tested for toxicity after oral administration in rat by using neurotoxicity screen test after 0.25-24 hr; type: organism-based; conditions: in vivo
Summary of the method: (§5)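 Rat neurotoxicity after oral dosing, observed at 0.25, 0.5, 1, 2, 4, 6, 8 and 24 h (8 h omitted for one compound).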

Mus musculus [21] = experiment: Compound was tested for anticonvulsant activity after intraperitoneal injection into mice by using scPTZ screen test after 1 hr; type: functional; conditions: ip; summary of the method: as §2
Rattus norvegicus [22] = experiment: Compound was tested for anticonvulsant activity after Oral Administration into Rats by using MES screen test after 2h,dose 12.5 mg/kg; number of rats out of four which were protected; type: functional; summary of the method: as §3
[23] = Partition coefficient (logP); type: physicochemical; conditions: octanol/water
Summary of the method: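 Partition between 1-octanol and buffer at pH 7.4, with solutions prepared in 1-octanol before buffer is added. Quantified by UV, using λmax and ε values measured in 1-octanol.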

Mus musculus [24] = experiment: Compound was tested for anticonvulsant activity after intraperitoneal injection into mice by using MES screen test after 1 hr; type: functional; conditions: ip; summary of the method: as §2
Mus musculus [25] = experiment: Compound was tested for anticonvulsant activity after intraperitoneal injection into mice by using scPTZ screen test after 0.25 hr; type: functional; conditions: ip; summary of the method: as §2
Rattus norvegicus [26] = experiment: Anticonvulsant activity after oral administration into rats; type: functional; set-up: concentration or dose not given beside the values
[27] = Compound was tested for toxicity after oral administration in rat by using neurotoxicity screen test after 2 hr; type: organism-based; conditions: in vivo; summary of the method: as §5
[28] = Protection index = TD50/ED50 (MES); type: ADME; conditions: read-out: TI
Mus musculus [29] = experiment: Anticonvulsant activity after intraperitoneal injection into mice by using toxicity screen test after 0.5 hr; type: organism-based; conditions: in vivo, ip
Mus musculus [30] = experiment: Compound was tested for anticonvulsant activity after intraperitoneal injection into mice by using MES screen test after 2 hr; type: functional; conditions: ip; summary of the method: as §2
Mus musculus [31] = experiment: Compound was tested for anticonvulsant activity after intraperitoneal injection into mice by using scPTZ screen test after 2 hr; type: functional; conditions: ip; summary of the method: as §2
[32] = Compound was tested for toxicity after intraperitoneal injection into mice by using neurotoxicity screen test after 1 hr; type: organism-based; conditions: mouse, in vivo, ip; summary of the method: as §2
Rattus norvegicus [33] = experiment: Compound was tested for anticonvulsant activity after Oral Administration into Rats by using MES screen test after 0.25h,dose 12.50 mg/kg; number of rats out of four which were protected; type: functional; conditions: dose 12.5 mg/kg; summary of the method: as §3
Rattus norvegicus [34] = experiment: Compound was tested for anticonvulsant activity after Oral Administration into Rats by using MES screen test after 4h,dose 12.50 mg/kg; number of rats out of four which were protected; type: functional; conditions: dose 12.5 mg/kg; summary of the method: as §3
Rattus norvegicus [35] = experiment: Compound was tested for anticonvulsant activity after Oral Administration into Rats by using MES screen test after 0.5h,dose 12.50 mg/kg; number of rats out of four which were protected; type: functional; conditions: dose 12.5 mg/kg; summary of the method: as §3
Rattus norvegicus [36] = experiment: Compound was tested for anticonvulsant activity after Oral Administration into Rats by using MES screen test after 1h,dose 12.50 mg/kg; number of rats out of four which were protected; type: functional; conditions: dose 12.5 mg/kg; summary of the method: as §3
Rattus norvegicus [37] = experiment: Compound was tested for anticonvulsant activity after Oral Administration into Rats by using MES screen test after 2h,dose 12.50 mg/kg; number of rats out of four which were protected; type: functional; conditions: dose 12.5 mg/kg; summary of the method: as §3
Rattus norvegicus [38] = experiment: Compound was tested for anticonvulsant activity after Oral Administration into rat by using MES screen test after 4 hr; type: functional; summary of the method: as §4
Mus musculus [39] = experiment: Compound was tested for anticonvulsant activity after intraperitoneal injection into mice by using MES screen test after 0.5 hr; type: functional; conditions: ip; summary of the method: as §1
Mus musculus [40] = experiment: Compound was tested for anticonvulsant activity after intraperitoneal injection into mice by using scPTZ screen test after 0.5 hr; type: functional; conditions: ip; summary of the method: as §1
[41] = Compound was tested for […] after intraperitoneal injection into mice by using neurotoxicity screen test after 2 hr; type: organism-based; conditions: mouse, in vivo, ip; summary of the method: as §2
Rattus norvegicus [42] = experiment: Compound was tested for anticonvulsant activity after Oral Administration into Rats by using MES screen test after 4h,dose 50 mg/kg; number of rats out of four which were protected; type: functional; summary of the method: as §3
Rattus norvegicus [43] = experiment: Compound was tested for anticonvulsant activity after Oral Administration into Rats by using MES screen test after 2h,dose 50 mg/kg; number of rats out of four which were protected; type: functional; summary of the method: as §3
Rattus norvegicus [44] = experiment: Compound was tested for anticonvulsant activity after Oral Administration into Rats by using MES screen test after 0.25h,dose 50 mg/kg; No activity was demonstarted; type: functional, organism-based; set-up: dose 50 mg/kg; summary of the method: as §3
Rattus norvegicus [45] = experiment: Compound was tested for anticonvulsant activity after Oral Administration into Rats by using MES screen test after 0.5h,dose 50 mg/kg; number of rats out of four which were protected; type: functional; summary of the method: as §3
Rattus norvegicus [46] = experiment: Compound was tested for anticonvulsant activity after Oral Administration into Rats by using MES screen test after 1h,dose 50 mg/kg; number of rats out of four which were protected; number of rats out of four which were protected; type: functional; summary of the method: as §3
Mus musculus [47] = experiment: Compound was tested for toxicity after intraperitoneal injection into mice using toxicity screen test; conditions: in vivo, ip
Rattus norvegicus [48] = experiment: Compound was tested for anticonvulsant activity after Oral Administration into rat by using MES screen test after 6 hr; type: functional
Summary of the method: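 Oral dosing in rats, maximal electroshock challenge, with ED50, 95% CI, slope and SE determined at the time listed for each compound (0.25 to 6 h range).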

SMILES | Dose (Mus musculus [1]) | Dose (Mus musculus [2]) | Dose (Mus musculus [3]) | Dose (Mus musculus [4]) | Dose (Mus musculus [5]) | TD50 at 2 h [7] | Activity (Rattus norvegicus [10]) | Activity (Rattus norvegicus [11]) | selectivity ratio [13] | Dose (Mus musculus [14]) | Activity (Rattus norvegicus [17]) | Activity (Rattus norvegicus [18]) | ED50 (Rattus norvegicus [19]) | Activity (Rattus norvegicus [22]) | Activity (Rattus norvegicus [26]) | TD50 at 2 h [27] | ED50 (Mus musculus [30]) | ED50 (Mus musculus [31]) | also measured
Cc1ccc(C)c(Oc2ccc(/C=N/NC(N)=O)cc2)c1 | 100 mg/kg | 100 mg/kg | 30 mg/kg | 300 mg/kg | 300 mg/kg | 356 mg/kg | No activity | 1 | 10.3 | – | – | – | – | – | – | – | – | – | ED50 (Mus musculus [6]): 34.7 mg/kg; Activity (Rattus norvegicus [8]): No activity; Activity (Rattus norvegicus [9]): 1; Activity (Rattus norvegicus [12]): No activity
Cc1ccc(Sc2ccc(/C=N/NC(N)=O)cc2)cc1 | 30 mg/kg | 30 mg/kg | 100 mg/kg | 100 mg/kg | 100 mg/kg | – | No activity | 4 | – | 300 mg/kg | No activity | 4 | 3.65 mg/kg | 4 | – | – | – | – | ED50 (Mus musculus [15]): 9.46 mg/kg; TD50 at 4 h [16]: 197 mg/kg; TD50 [20]: > 500 mg/kg; ED50 (Mus musculus [21]): > 300 mg/kg
C/C(=N/NC(N)=O)c1ccc(Oc2ccc(F)cc2)cc1 | 30 mg/kg | 30 mg/kg | 100 mg/kg | – | 100 mg/kg | 60.7 mg/kg | – | 4 | 5.22 | 300 mg/kg | No activity | 4 | 3.37 mg/kg | 4 | 4 | 109 mg/kg | – | – | logP [23]: 2.03; ED50 (Mus musculus [24]): 11.6 mg/kg; ED50 (Mus musculus [25]): > 80 mg/kg; selectivity ratio [28]: 32.3
NC(=O)N/N=C/c1ccc(Oc2ccc(Cl)cc2F)cc1 | 30 mg/kg | 30 mg/kg | – | – | 30 mg/kg | – | – | – | – | – | – | – | – | – | – | > 90 mg/kg | 3.31 mg/kg | > 45 mg/kg | Dose (Mus musculus [29]): 100 mg/kg; TD50 at 1 h [32]: 36.3 mg/kg; Activity (Rattus norvegicus [33]): 2; Activity (Rattus norvegicus [34]): 4; Activity (Rattus norvegicus [35]): 4; Activity (Rattus norvegicus [36]): 4; Activity (Rattus norvegicus [37]): 4; ED50 (Rattus norvegicus [38]): 1.13 mg/kg
NC(=O)N/N=C\c1ccc(Oc2cccc(Cl)c2)cc1 | 30 mg/kg | 100 mg/kg | 30 mg/kg | 300 mg/kg | 100 mg/kg | – | – | – | – | – | – | – | – | – | – | – | – | – | ED50 (Mus musculus [39]): 27.7 mg/kg; ED50 (Mus musculus [40]): 41.2 mg/kg; TD50 at 2 h [41]: 64.5 mg/kg; Activity (Rattus norvegicus [42]): 4; Activity (Rattus norvegicus [43]): 4; Activity (Rattus norvegicus [44]): No activity; Activity (Rattus norvegicus [45]): 4; Activity (Rattus norvegicus [46]): 4; Dose (Mus musculus [47]): 300 mg/kg
CCc1ccc(Oc2ccc(/C=N/NC(N)=O)cc2)cc1 | 30 mg/kg | 30 mg/kg | 300 mg/kg | – | 100 mg/kg | 34 mg/kg | – | 4 | 3.32 | 300 mg/kg | No activity | 4 | – | 4 | 2 | – | 10.3 mg/kg | > 100 mg/kg | ED50 (Rattus norvegicus [48]): 6.48 mg/kg
